The nature of data set [1]: Selectivity index, ratio of CC50 for human MCF7 cells to IC50 for chloroquine-resistant Plasmodium falciparum FcB1. The format is functional. The gist of the method: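 XTT 0.5 mg/mL added for 180 min, formazan read at 450 nm, value taken from dose–response curves, two experiments in triplicate. This CC50 is divided by the FcB1 IC50 to give the index.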
A short description of data set [2]: Cytotoxicity against human MCF7 cells after 48 hrs by MTT assay. The data set is classed as cell-based.
The subject of data set [3] is Plasmodium falciparum. As to the kind of experiment: Antimalarial activity against chloroquine-resistant Plasmodium falciparum FcB1 assessed as [3H]hypoxanthine incorporation after 48 hrs by beta-counter. The data set is classed as functional, organism-based. As to conditions: FcB1/Columbia. The gist of the method: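 Primary assay (Toulouse) on FcB1 cultured in RPMI with 25 mM HEPES and 10% human serum, O RBCs. Serial dilutions in triplicate, 2% parasitaemia, 2% haematocrit, 48 h at 37 °C, 5% CO2. [3H]-hypoxanthine added at 24 h, freeze-thaw harvest, β-counting. IC50 by linear regression on the linear segment of the semilog inhibition curve. Three independent repeats.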

A short description of data set [4]: Cytotoxicity against human KB cells after 72 hrs by alamar blue assay. The format is cell-based. The gist of the method:
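KB cells were seeded at 4×10^4 cells/mL in RPMI 1640 with 10% heat-inactivated FCS and left 24 h at 37 °C, 5% CO2. A dilution series was added in triplicate for 72 h, then AlamarBlue for 2–4 h. Fluorescence was read at ex 530/em 585 nm, with podophyllotoxin as positive control and values from curve fitting.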

Data set [5] deals with Plasmodium falciparum. As to the kind of experiment: Antimalarial activity against Plasmodium falciparum K1 assessed as [3H]hypoxanthine incorporation by scintillation counting. The data set is classed as functional, organism-based.
Data set [6] has as its system Plasmodium falciparum. As to the kind of experiment: Antimalarial activity against drug-sensitive Plasmodium falciparum 3D7 assessed as [3H]hypoxanthine incorporation by scintillation counting. The data set is classed as functional, organism-based.
The test system of data set [7] is Plasmodium falciparum. As to the kind of experiment: Resistance index, ratio of IC50 for chloroquine-resistant Plasmodium falciparum K1 to IC50 for drug-sensitive Plasmodium falciparum 3D7. The data set is classed as functional.
In data set [8] the test system is Plasmodium falciparum. The experiment in a line: Resistance index, ratio of IC50 for chloroquine-resistant Plasmodium falciparum FcB1 to IC50 for drug-sensitive Plasmodium falciparum 3D7. The data set is classed as functional.

The term CC50 denotes the concentration that lowers cell viability or growth by half. The IC50 is the concentration that inhibits the measured activity by half. Consider `COc1ccc2c(c1)C(=O)C(c1ccc(Cl)c(Cl)c1)=[N+]2[O-]`, for which, in data set [1], the “Ratio CC50/IC50” value stood at 81. This molecule yielded a cytotoxic concentration (CC50) at 48 h in data set [2] of 8.1 µM. Also, the 50% inhibitory concentration (IC50) in data set [3] stood at 0.1 µM.

For the molecule `CCC1=[N+]([O-])c2cc3c(cc2C1=O)OCO3`, the “Ratio CC50/IC50” value in data set [1] turned out to be 16. The molecule further yielded a CC50 at 48 h in data set [2] of 59 µM. Also, in data set [3], the IC50 came to 3.56 µM.

On to `COc1ccc(C2=[N+]([O-])c3cc(OC)ccc3C2=O)cc1`, for which the “Ratio CC50/IC50” value in data set [1] worked out at 83.3. In data set [2], this molecule gave a CC50 at 48 h of 8.8 µM. The IC50 in data set [3] came to 0.106 µM.

In turn, `O=C1C(c2ccc([N+](=O)[O-])cc2)=[N+]([O-])c2ccccc21` showed a CC50 at 48 h in data set [2] of 2.8 µM. The concentration for half-maximal inhibition (IC50) in data set [3] amounted to 0.056 µM.

As to `COc1cc2c(cc1OC)[N+]([O-])=C(c1ccc(C)cc1)C2=O`, the IC50 in data set [3] worked out at 0.265 µM.

For `O=C1C(c2ccc(F)cc2)=[N+]([O-])c2ccccc21`, the “Ratio CC50/IC50” value in data set [1] is 72.5. In data set [2], the CC50 at 48 h is 8.7 µM. In addition, the 50% inhibitory concentration (IC50) in data set [3] amounted to 0.12 µM.

Regarding `O=C1C(c2ccc(Cl)cc2)=[N+]([O-])c2ccccc21`, the “Ratio CC50/IC50” value in data set [1] came out at 66. Moreover, in data set [2], it took 17.8 µM to reach half-maximal cytotoxicity (CC50 at 48 h). Further, the IC50 in data set [3] was found to be 0.272 µM.

Turning to `O=C1C(c2ccc(Cl)cc2)=[N+]([O-])c2cc(C(F)(F)F)ccc21`, in data set [1], the “Ratio CC50/IC50” value was 16.5. This molecule also came in with a CC50 at 48 h in data set [2] of 3.1 µM. The IC50 in data set [3] is 0.186 µM.

`O=C1C(c2ccc(F)cc2)=[N+]([O-])c2cc3c(cc21)OCO3`: the IC50 in data set [3] is 1.71 µM.

Regarding `COc1ccc2c(c1)C(=O)C(c1ccc(NC(C)=O)cc1)=[N+]2[O-]`, the “Ratio CC50/IC50” value in data set [1] turned out to be 18.5. In data set [2], the CC50 at 48 h turned out to be 7.4 µM. Moreover, the IC50 in data set [3] was found to be 0.4 µM.

As to `CCc1ccc(C2=[N+]([O-])c3ccccc3C2=O)cc1`, in data set [1], the “Ratio CC50/IC50” value was more than 14. For the same molecule, the CC50 at 48 h in data set [2] is more than 39.8 µM. Also, in data set [3], the IC50 is 2.75 µM.

Take `COc1ccc2c(c1)C(=O)C(c1ccc(N)cc1)=[N+]2[O-]`: in data set [1], the “Ratio CC50/IC50” value amounted to 528. Besides, the CC50 at 48 h in data set [2] is 12.7 µM. Moreover, the half-maximal inhibitory concentration (IC50) in data set [3] stood at 0.024 µM.

With `COc1ccc2c(c1)C(=O)C(c1ccc(OC(F)(F)F)cc1)=[N+]2[O-]`, in data set [4], the CC50 at 72 h came to 11 µM. The IC50 in data set [5] is 0.081 µM; in data set [6], 0.03 µM; in data set [3], 0.02 µM. Besides, the “Ratio CC50/IC50” value in data set [1] was found to be 415. Moreover, the CC50 at 48 h in data set [2] came to 8.3 µM. The “Ratio IC50” value in data set [7] was 2.7; in data set [8] it was 0.7.

Molecule `COc1ccc(C2=[N+]([O-])c3cc(OC(F)(F)F)ccc3C2=O)cc1` showed a CC50 at 72 h in data set [4] of 16 µM. The values for the IC50 in data set [5], in data set [6] and in data set [3] were 0.112 µM, 0.021 µM and 0.133 µM, respectively. Besides, the “Ratio CC50/IC50” value in data set [1] worked out at 88.1. Moreover, the CC50 at 48 h in data set [2] stood at 11.7 µM. For the same molecule, the “Ratio IC50” value in data set [7] is recorded as 5.3; in data set [8] it was 6.3.

In the case of `COc1ccc2c(c1)C(=O)C(c1ccc(Cl)cc1Cl)=[N+]2[O-]`, the “Ratio CC50/IC50” value in data set [1] was more than 136. This molecule also returned a CC50 at 48 h in data set [2] of more than 31 µM. Further, in data set [3], the half-inhibitory concentration (IC50) turned out to be 0.227 µM.

`COc1ccc2c(c1)C(=O)C(c1ccccc1Cl)=[N+]2[O-]`: the IC50 in data set [3] was 1.13 µM.

Take `COc1ccc(C2=[N+]([O-])c3cc(C(F)(F)F)ccc3C2=O)cc1`: the “Ratio CC50/IC50” value in data set [1] was 58.8. The molecule also had a CC50 at 48 h in data set [2] of 7.9 µM. Besides, in data set [3], the half-maximal inhibitory concentration (IC50) is 0.135 µM.

On to `COc1ccc(C2=[N+]([O-])c3cc([N+](=O)[O-])ccc3C2=O)cc1`, for which, in data set [1], the “Ratio CC50/IC50” value is 63.2. This molecule also returned a CC50 at 48 h in data set [2] of 21.8 µM. Further, the IC50 in data set [3] came out at 0.345 µM.

On to `COc1cc2c(cc1OC)[N+]([O-])=C(c1ccccc1)C2=O`, for which the IC50 in data set [3] stood at 1.89 µM.

For the molecule `O=C1C(c2ccsc2)=[N+]([O-])c2cc(Cl)ccc21`, the “Ratio CC50/IC50” value in data set [1] is reported as 38. In addition, in data set [2], it took 4.9 µM to reach half-maximal cytotoxicity (CC50 at 48 h). Besides, in data set [3], the half-inhibitory concentration (IC50) came to 0.13 µM.

As to `COc1ccc2c(c1)C(=O)C(c1ccc(Cl)c(C)c1)=[N+]2[O-]`, the “Ratio CC50/IC50” value in data set [1] is given as 3425. Besides, the midpoint of cytotoxicity in data set [2], the CC50 at 48 h, lay at 10.3 µM. Also, the IC50 in data set [3] was found to be 0.003 µM.

For `CC(C)CC1=[N+]([O-])c2ccccc2C1=O`, the “Ratio CC50/IC50” value in data set [1] is less than 9. In addition, the CC50 at 48 h in data set [2] is 43.1 µM. In addition, the IC50 in data set [3] was more than 4.5 µM.

Take `COc1ccc2c(c1)C(=O)C(c1ccc(C(C)=O)cc1)=[N+]2[O-]`: the CC50 at 48 h in data set [2] was found to be 40.2 µM. Moreover, the IC50 in data set [3] is 0.256 µM.

With `COc1ccc2cc(C3=[N+]([O-])c4cc5c(cc4C3=O)OCO5)ccc2c1`, the CC50 at 48 h in data set [2] was 25.6 µM.

Source of the values: ChEMBL document CHEMBL1156797, “Synthesis and antiplasmodial activity of new indolone N-oxide derivatives” (J Med Chem, 2010).
